The text below walks through data of article PMC3628437 (Antiviral research, 2013).

In one assay the test system is hepatitis B virus (HBV). Briefly: Real-time immune-absorbance PCR. It is filed as cell-based. Particulars: for Reduction of HBV virion levels in culture medium / Fold HBV reduction: G2.215 cells; for Reduction of HBV virion levels in culture medium: 5μM; for Fold HBV reduction: 10 μM compound, HBV DNA in culture medium by IA-PCR.
The subject of assay [1] is HBV large surface protein (LHBs). Briefly: Western blot of LHBs-containing HBV particles in G2.215 culture medium. The class given is cell-based, hepatitis B virus. Particulars: G2.215 cells, 10 or 20μM, 6 day treatment.
Assay [2] deals with HBV replication. Put plainly: Southern blot of cellular HBV replication intermediates in G2.215 cells. The class given is cell-based, hepatitis B virus. The conditions noted are these: any concentration tested. Summed up:
(§1)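 Cytoplasmic core DNA: one 6-well-plate well lysed 10 min at 37°C in Tris-EDTA pH 8.0 with NP40/sucrose. Nuclei removed; capsids PEG8000/NaCl-precipitated 2 h at 4°C, pronase/SDS-digested 1 h at 37°C, phenol-extracted, ethanol-precipitated. Half run on 1.5% agarose, depurinated, denatured, neutralised, blotted and probed with α-32P-UTP HBV probe for RC, DSL and SS forms. HepDE19 tet-free 5 days before dosing; G2.215 kept in G418.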

The subject of a further assay is equine herpesvirus-4. Particulars: ref Romanowski et al., 1999; Storey et al., 2002; cited from earlier work.
The subject of the next assay is feline herpesvirus-1. Particulars: ref Romanowski et al., 1999; Storey et al., 2002; cited from earlier work.
The test system of the next assay is HBV virions. It is filed as cell-based, hepatitis B virus. The conditions noted are these: HepDE19 cells, 5 day treatment. Summed up: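 HepDE19 cells (DMEM/F12, 10% FBS, tetracycline-suppressed) were switched to tet-free medium for 5 days, then dosed for 5 days at several concentrations (0.5% DMSO final). Virions from 1ml clarified medium were precipitated with 10% PEG8000 (final), 1 h at 4°C, pelleted and dissolved in TNE pH7.4. Run on non-denaturing 1% agarose to separate virions from naked nucleocapsids, then blotted and hybridized with labeled HBV probe.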

Assay [3] concerns HBV replication. Put plainly: Southern blot of cellular HBV DNA in HepDE19 cells. The class given is cell-based, hepatitis B virus. The conditions noted are these: up to 10 μM. Summed up: as §1
In another assay the test system is Varicella Zoster Virus. Particulars: ref Mekler et al., 1969; cited from earlier work.
A further assay deals with influenza virus. The conditions noted are these: ref Mekler et al., 1969; cited from earlier work.

With `CCCOc1ccc(C(=O)OCCN(CC)CC)cc1N` [Proparacaine], the “Reduction of HBV virion levels in culture medium” value in the assay with hepatitis B virus (HBV) is recorded as ~ 3 CT. In addition, the “Fold HBV reduction” value in the assay on hepatitis B virus (HBV) (6 days) turned out to be 6 Fold. The IC50 in the assay on hepatitis B virus (HBV) (Hepatitis B virus, read-out: IC50 against HBV) came to 1000 nM. Besides, in assay [1], the “Inhibition of secretion of HBV particles containing LHBs in culture medium” value is given as 3- to 4 fold. For the same compound, in the assay with HBV replication [2], the “Level of relaxed circular HBV DNA (RC-DNA) versus untreated control” value is “no reduction”. The Inactivation of virus result in the assay with equine herpesvirus-4 and in the assay on feline herpesvirus-1 was “can inactivate” in each case.
For `O=C(c1ccc(OCCN2CCCCC2)cc1)c1c(-c2ccc(O)cc2)sc2cc(O)ccc12` [Raloxifene], in the assay on hepatitis B virus (HBV) (6 days), the “Fold HBV reduction” value was found to be 3.5 Fold.
For the compound `Nc1ccn([C@@H]2CS[C@H](CO)O2)c(=O)n1` [lamivudine], the “CT of medium from treated G2.215 cells” value in the assay on hepatitis B virus (HBV) (30μM, 6 days, carrier alone CT ~26 undiluted) is recorded as 30–31 CT.
`C[C@@H]1C/C=C/C=C/C=C/C=C/[C@H](O[C@@H]2O[C@H](C)[C@@H](O)[C@H](N)[C@@H]2O)C[C@@H]2O[C@](O)(C[C@@H](O)C[C@H]3O[C@@H]3/C=C/C(=O)O1)C[C@H](O)[C@H]2C(=O)O` [Natamycin]: the “Fold HBV reduction” value in the assay with hepatitis B virus (HBV) (6 days) was found to be 4 Fold.
As for `C=Cc1c(C)c2cc3nc(c4c5[n-]c(cc6nc(cc1[n-]2)C(C)=C6CC)c(C)c5C(=O)[C@@H]4C(=O)OC)[C@@H](CCC(=O)O)[C@@H]3C.[Mg+2]` [Chlorophyllide], the “Reduction of HBV virion levels in culture medium” value in the assay on hepatitis B virus (HBV) was ~ 2 CT. Besides, the “Fold HBV reduction” value in the assay on hepatitis B virus (HBV) (6 days) came to 4 Fold. Moreover, in the assay with HBV virions, the “Formation and secretion of nucleocapsids” value is reported as “not affected”; the “Viral particles in cell culture medium” value is listed as “reduces viral particles in the cell culture medium in a dose-dependent manner”. The “RC or SS DNA levels (cellular HBV DNA)” value with HBV replication [3] is recorded as “did not repress”. For the same compound, the Inactivation of virus result in the assay on Varicella Zoster Virus was “inactivate”. For the same compound, the Inactivation of virus result in the assay with influenza virus was “inactivate”.

For orientation: IC50 means the concentration at which inhibition is half-maximal.
